Experimental data as given in ChEMBL document CHEMBL4359848, “Merging memantine and ferulic acid to probe connections between NMDA receptors, oxidative stress and amyloid-β peptide in Alzheimer's disease” (Eur J Med Chem, 2019).
Calls of active or inactive are those of the source. The calls are words filed in the database; no cut-off is given here.

Key:
[1] = molecular target: Glutamate NMDA receptor; GRIN1/GRIN2A (Homo sapiens, UniProt Q05586+Q12879); experiment: Antagonist activity at GluN1a/GluN2A (unknown origin) expressed in Xenopus laevis oocytes at -60 mV holding potential by voltage clamp method; assay type: cell-based
Chain of Glutamate NMDA receptor; GRIN1/GRIN2A (Q12879 whole entry, other chains not shown, the tested form may be a part): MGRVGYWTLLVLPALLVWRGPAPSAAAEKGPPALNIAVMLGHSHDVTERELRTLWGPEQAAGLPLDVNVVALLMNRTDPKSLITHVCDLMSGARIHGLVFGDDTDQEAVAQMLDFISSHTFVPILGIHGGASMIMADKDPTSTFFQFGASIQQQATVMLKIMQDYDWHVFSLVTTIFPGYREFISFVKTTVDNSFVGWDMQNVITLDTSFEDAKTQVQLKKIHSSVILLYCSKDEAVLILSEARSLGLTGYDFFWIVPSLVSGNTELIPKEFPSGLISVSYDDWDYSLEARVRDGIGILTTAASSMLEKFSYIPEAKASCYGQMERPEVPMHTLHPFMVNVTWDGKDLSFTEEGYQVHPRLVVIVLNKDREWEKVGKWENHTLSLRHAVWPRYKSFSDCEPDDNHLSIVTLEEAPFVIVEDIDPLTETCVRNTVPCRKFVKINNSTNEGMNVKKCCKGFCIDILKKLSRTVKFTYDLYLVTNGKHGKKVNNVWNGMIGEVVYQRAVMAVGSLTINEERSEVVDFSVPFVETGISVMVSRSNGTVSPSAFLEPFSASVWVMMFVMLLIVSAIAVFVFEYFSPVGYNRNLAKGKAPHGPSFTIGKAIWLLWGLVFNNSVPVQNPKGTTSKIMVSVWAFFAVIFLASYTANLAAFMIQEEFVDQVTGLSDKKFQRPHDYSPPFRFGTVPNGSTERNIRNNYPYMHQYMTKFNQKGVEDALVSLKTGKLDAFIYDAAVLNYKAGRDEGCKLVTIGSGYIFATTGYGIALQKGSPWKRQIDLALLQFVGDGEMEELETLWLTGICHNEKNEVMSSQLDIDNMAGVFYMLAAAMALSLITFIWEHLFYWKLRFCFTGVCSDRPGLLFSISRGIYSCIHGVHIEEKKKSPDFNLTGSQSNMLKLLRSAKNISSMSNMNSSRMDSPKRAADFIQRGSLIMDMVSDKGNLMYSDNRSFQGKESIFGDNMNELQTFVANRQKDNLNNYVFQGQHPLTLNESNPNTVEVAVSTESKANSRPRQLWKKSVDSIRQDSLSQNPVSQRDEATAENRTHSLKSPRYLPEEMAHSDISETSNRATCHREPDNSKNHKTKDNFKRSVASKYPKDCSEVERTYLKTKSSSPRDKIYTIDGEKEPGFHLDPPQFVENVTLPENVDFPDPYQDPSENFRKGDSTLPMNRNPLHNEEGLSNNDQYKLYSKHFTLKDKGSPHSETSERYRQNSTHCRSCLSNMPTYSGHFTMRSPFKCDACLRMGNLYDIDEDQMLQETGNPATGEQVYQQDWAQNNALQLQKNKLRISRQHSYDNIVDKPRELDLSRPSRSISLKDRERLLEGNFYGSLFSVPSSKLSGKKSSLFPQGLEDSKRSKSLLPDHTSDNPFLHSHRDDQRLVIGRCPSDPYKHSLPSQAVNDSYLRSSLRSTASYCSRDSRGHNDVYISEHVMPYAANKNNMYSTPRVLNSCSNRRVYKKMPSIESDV
Summary of the method: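 Rat-free detail absent; GluN1-1a/GluN2A cRNA (1:1 by weight) injected into defolliculated oocytes, kept 3–4 days at 18 °C in modified Barth's media. Two-electrode voltage clamp at -60 mV, perfusion with 96 mM NaCl, 2 mM KCl, 1.8 mM CaCl2, 10 mM HEPES pH 7.5. Currents evoked by 100 μM NMDA + 10 μM glycine; compound 0.01–100 μM added at steady state until new plateau; % control fit to Hill equation for IC50; ≥5 oocytes.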

SH-SY5Y [2] = experiment: Neuroprotective activity in human SH-SY5Y cells assessed as reduction in H2O2-induced intracellular ROS formation at 10 uM preincubated for 24 hrs followed H2O2 addition and measured after 10 to 90 mins by DCFH-DA staining based assay; assay type: functional, cell-based
Summary of the method: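 SH-SY5Y cells pretreated 24 h with 10 μM compound, then loaded with 25 μM DCFH-DA for 45 min and challenged with 300 μM H2O2. Fluorescence (485/530 nm) followed from 10 to 90 min. Compared against H2O2 alone by Dunnett's test.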

H4 [3] = experiment: Cytotoxicity against human H4 cells harboring swedish mutant form of APP assessed as reduction in cell viability up to 20 uM incubated for 24 hrs by MTT assay; assay type: cell-based; conditions: h4, 24 h
SH-SY5Y [4] = experiment: Cytoprotective activity in human SH-SY5Y cells assessed as increase in HO1 protein level at 20 uM incubated for 24 hrs by Western blot analysis; assay type: functional
Summary of the method: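 SH-SY5Y human neuroblastoma cells (EMEM/Ham's F-12 with 10% heat-inactivated FBS, 37 °C, 5% CO2) treated 24 h at 10 or 20 μM, compound diluted from DMSO stock (final DMSO <0.1%). Whole-cell lysates in Tris/NaCl/EDTA/Triton buffer, SDS-PAGE and PVDF blot probed with anti-HO-1. Tubulin served as loading control, ECL detection, densitometry given as % of untreated control.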

SH-SY5Y [5] = experiment: Cytoprotective activity in human SH-SY5Y cells assessed as increase in HO1 protein level incubated for 24 hrs by Western blot analysis; assay type: functional, cell-based
Summary of the method: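 SH-SY5Y cells treated 24 h at 10 or 20 μM. Cells washed in ice-cold PBS, lysed in Tris/NaCl/EDTA/Triton buffer, equal protein run on reducing SDS-PAGE, blotted to PVDF. Probed with anti-HO-1 (1:1000), β-tubulin as loading control, ECL detection. Densitometry expressed as % of control ± SEM.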

SH-SY5Y [6] = experiment: Cytotoxicity against human SH-SY5Y cells assessed as reduction in cell viability up to 20 uM incubated for 24 hrs by MTT assay; assay type: cell-based
Summary of the method: (§1)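 SH-SY5Y cells plated at 2.5×10^4 per well and exposed 24 h to 1–50 μM. MTT at 1 mg/mL in complete medium for 4 h, then SDS solubilisation for 24 h and absorbance read. Viability given as % of untreated control. Dunnett's test, n = 3.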

H4 [7] = experiment: Effect on total intracellular APP in human H4 cells harboring swedish mutant form of APP assessed as change in full length APP protein level at 10 uM incubated for 24 hrs by Western blot analysis; assay type: cell-based; conditions: h4, 24 h
Summary of the method: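 H4 cells bearing Swedish APP, kept in DMEM/10% FBS under hygromycin B and blasticidin S selection, treated 24 h with 10 μM. Lysates analysed by Western blot for full-length APP. Densitometry normalized to α-tubulin. One-way ANOVA with post-hoc test.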

Homo sapiens = organism: Homo sapiens; experiment: Activation of alpha secretase in human H4 cells harboring swedish mutant form of APP assessed as increase in sAPPalpha protein level at 10 uM incubated for 24 hrs by Western blot analysis
SH-SY5Y [8] = experiment: Neuroprotective activity in human SH-SY5Y cells assessed as reduction in H2O2-induced intracellular ROS formation at 10 uM and measured for 30 to 300 mins by DCFH-DA staining based assay; assay type: functional, cell-based
Summary of the method: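 SH-SY5Y cells loaded with 25 μM DCFH-DA for 45 min, then given 10 μM compound together with 300 μM H2O2. Fluorescence read at ex 485/em 530 nm over 30–300 min. Compared against H2O2 alone by Dunnett's test.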

SH-SY5Y [9] = experiment: Cytoprotective activity in human SH-SY5Y cells assessed as increase in Nrf2 mRNA expression level at 10 uM incubated for 6 hrs by RT-PCR analysis; assay type: functional, cell-based
Summary of the method: (§2)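 SH-SY5Y cells in EMEM/F-12 (1:1) with 10% heat-inactivated FBS, 37 °C, 5% CO2, exposed 6 h to 10 μM compound, final DMSO <0.1%. Total RNA extracted and Nrf2 and HO-1 mRNA quantified by real-time RT-PCR with GAPDH as endogenous reference. Mean ± SEM, experiments repeated at least three times.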

SH-SY5Y [10] = experiment: Cytoprotective activity in human SH-SY5Y cells assessed as increase in HO1 mRNA expression level at 10 uM incubated for 6 hrs by RT-PCR analysis relative to control; assay type: functional; summary of the method: as §2
SH-SY5Y [11] = experiment: Cytotoxicity against human SH-SY5Y cells assessed as reduction in cell viability up to 50 uM incubated for 24 hrs by MTT assay; assay type: cell-based; summary of the method: as §1

SMILES | IC50 [1] [µM] | Activity (SH-SY5Y [2]) | Activity (H4 [3]) | fold change (FC) (SH-SY5Y [4]) | Activity (SH-SY5Y [5]) | Activity (SH-SY5Y [6]) | Activity (H4 [7]) | activation (Homo sapiens) | Activity (SH-SY5Y [8]) | Activity (SH-SY5Y [9]) | Activity (SH-SY5Y [10]) | Activity (SH-SY5Y [11])
COc1cc(/C=C/C(=O)NCCCCNC(=O)C23CC4(C)CC(C)(CC(N)(C4)C2)C3)ccc1O | > 100 |  |  |  |  |  |  |  |  |  |  | 
COc1cc(/C=C/C(=O)NCCCNC23CC4CC(C)(CC(C)(C4)C2)C3)ccc1O | > 100 |  |  |  |  |  |  |  |  |  |  | 
COc1cc(/C=C/C(=O)NCCCCCCNC23CC4CC(C)(CC(C)(C4)C2)C3)ccc1O | 6.9 | Active | Non-Toxic | 2 | Dose-dependent effect | Non-Toxic | Non-Toxic | Active | Active | Active | 150% | 
COc1cc(/C=C/C(=O)O)ccc1O [FERULATE] |  | Active |  |  |  | Non-Toxic |  | inactive | Active | inactive | inactive | Non-Toxic
COc1cc(/C=C/C(=O)NCCNC(=O)C23CC4(C)CC(C)(CC(N)(C4)C2)C3)ccc1O | > 100 |  |  |  |  |  |  |  |  |  |  | 
COc1cc(/C=C/C(=O)NCCCCNC23CC4CC(C)(CC(C)(C4)C2)C3)ccc1O | 23.9 | Active | Non-Toxic |  |  | Non-Toxic | Non-Toxic | inactive | Active | inactive | inactive | Non-Toxic
COc1cc(/C=C/C(=O)NCCCCCNC23CC4CC(C)(CC(C)(C4)C2)C3)ccc1O | 14.1 | Active | Non-Toxic |  |  | Non-Toxic | Non-Toxic | inactive | Active | inactive | inactive | 
COc1cc(/C=C/C(=O)NCCCNC(=O)C23CC4(C)CC(C)(CC(N)(C4)C2)C3)ccc1O | > 100 |  |  |  |  |  |  |  |  |  |  | 
